# Experimental data collected from several papers.
# Read-out: enzyme activity
# RET: Proto-oncogene tyrosine-protein kinase receptor Ret (RET, Homo sapiens, UniProt P07949)
Structure (SMILES),target,test,setting,remaining activity
CCOc1ccc(NC(=O)Nc2cc(OC)c3nc(NC(=O)c4ccccc4)sc3c2)cc1,RET,"inhibitor, radiometric",0.1 µM,115%
CC(C)(C)c1nc(-c2cccc(NS(=O)(=O)c3c(F)cccc3F)c2F)c(-c2ccnc(N)n2)s1,RET,"inhibitor, radiometric",1 µM,81%
COc1cc(Cl)c(C(=O)N[C@@H](CN[C@H]2CC[C@@H](N)CC2)Cc2ccc(C#N)cc2)cc1-c1ccc(CN[C@H](C)c2ccc(C)cc2)o1,RET,inhibitor,1 µM,110%
COc1cc(NC(=O)Nc2ccccc2Br)cc2sc(NC(=O)c3ccccc3)nc12,RET,"inhibitor, radiometric",0.1 µM,106%
Cc1cnc(NC2CCOCC2)nc1-n1cnc(C(=O)NC(CN)c2cc(F)cc(Cl)c2)c1 (stereo not drawn),"Proto-oncogene tyrosine-protein kinase receptor Ret (RET, Homo sapiens, UniProt P07949, V804M)","inhibitor, radiometric",1 µM,100%
COc1cc(NC(=O)Nc2cccc(Br)c2)cc2sc(NC(=O)c3ccccc3)nc12,RET,"inhibitor, radiometric",0.1 µM,153%
CCN(CC)CCNC(=O)c1c(C)[nH]c(/C=C2\C(=O)Nc3ccc(F)cc32)c1C,RET,inhibitor,1 µM,0%
COCC(=O)Nc1cc(C(=O)NCCc2cnn(C)c2)cc2ncn(CCc3ccccc3)c12,RET,"inhibitor, radiometric",0.1 µM,118%
CCCOc1ccc(OC)c(F)c1C(=O)c1ccc(C(=O)N[C@@H]2CNC[C@H]2NC(=O)c2ccc3[nH]ncc3c2)cc1,RET,inhibitor,50 nM,100%
Cc1sc(C(=O)NC2COC2)cc1-n1cc(NC(=O)Nc2c(F)cccc2Cl)cn1,RET,inhibitor,10 µM,113%
Cc1[nH]c(/C=C2\C(=O)Nc3ccc(F)cc32)c(C)c1C(=O)N[C@H]1CCN(C(=O)N(C)C)C1,RET,inhibitor,0.1 µM,62%
Cc1ccc(C(=O)Nc2ccc(CN3CCN(C)CC3)c(C(F)(F)F)c2)cc1C#Cc1cnc2cccnn12,"Proto-oncogene tyrosine-protein kinase receptor Ret (RET, Homo sapiens, UniProt P07949, M918T)",,23.5 nM,1.4%
